# Results reported in ChEMBL document CHEMBL2057156, “Synthesis and biological evaluation of the first dual tyrosyl-DNA phosphodiesterase I (Tdp1)-topoisomerase I (Top1) inhibitors” (J Med Chem, 2012).
# Calls of active or inactive are those of the source. The rule behind the calls is not given here.
# Key:
# [1] = target: T1, Tyrosyl-DNA phosphodiesterase 1 (Homo sapiens, UniProt Q9NUW8); assay: Inhibition of human Tdp1 in Tdp1-deficient chicken DT40 whole cell extract using 5'-[32P]-labeled single-stranded DNA oligonucleotide containing 3'-phosphotyrosine as substrate after 15 mins by PAGE analysis
# [2] = target: T2, DNA topoisomerase 1 (Homo sapiens) (UniProt P11387); assay: Inhibition of human recombinant Top1-mediated DNA cleavage by polyacrylamide gel electrophoresis relative to camptothecin; set-up: concentration or dose not given beside the values
# T2 sequence (whole entry): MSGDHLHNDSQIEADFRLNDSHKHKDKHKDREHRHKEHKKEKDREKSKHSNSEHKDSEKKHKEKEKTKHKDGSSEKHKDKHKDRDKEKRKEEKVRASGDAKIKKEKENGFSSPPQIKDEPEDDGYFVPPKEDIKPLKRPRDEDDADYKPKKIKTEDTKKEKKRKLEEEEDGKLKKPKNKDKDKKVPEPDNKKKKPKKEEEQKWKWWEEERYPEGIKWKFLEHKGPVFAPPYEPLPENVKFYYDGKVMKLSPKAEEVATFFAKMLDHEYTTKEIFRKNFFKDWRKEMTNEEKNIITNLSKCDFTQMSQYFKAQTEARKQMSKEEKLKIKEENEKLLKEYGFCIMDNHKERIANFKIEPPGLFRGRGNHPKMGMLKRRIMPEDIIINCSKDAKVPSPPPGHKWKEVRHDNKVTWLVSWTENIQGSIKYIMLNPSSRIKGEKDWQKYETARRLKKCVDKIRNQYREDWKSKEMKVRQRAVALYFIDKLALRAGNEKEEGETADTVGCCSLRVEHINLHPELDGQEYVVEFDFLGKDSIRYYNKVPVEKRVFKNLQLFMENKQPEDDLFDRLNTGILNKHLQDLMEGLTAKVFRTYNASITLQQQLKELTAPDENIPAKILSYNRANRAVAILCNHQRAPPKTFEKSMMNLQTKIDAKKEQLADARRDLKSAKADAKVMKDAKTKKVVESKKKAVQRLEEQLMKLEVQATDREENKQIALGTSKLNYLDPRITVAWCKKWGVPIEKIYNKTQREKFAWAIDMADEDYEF
# In short: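 Baculovirus-purified human recombinant Top1 was incubated for 20 min at 25 °C, with compounds at various concentrations, with about 2 nM of a 117-bp oligonucleotide 3′-end-labeled with [α-³²P]dGTP. Reactions were stopped with 0.5% SDS and run on 20% denaturing PAGE. Cleavage bands were phosphorimaged and graded semiquantitatively against 1 μM camptothecin.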
# [3] = target: T1, Tyrosyl-DNA phosphodiesterase 1; assay: Inhibition of human recombinant Tdp1 using 5'-[32P]-labeled single-stranded DNA oligonucleotide containing 3'-phosphotyrosine as substrate assessed as prevention of generation of oligonucleotide with free 3'-phosphate after 15 mins by PAGE analysis
# [4] = target: T1, Tyrosyl-DNA phosphodiesterase 1; assay: Binding affinity to human recombinant Tdp1 at 0.4 to 33 uM by surface plasmon resonance spectroscopy analysis
# In short: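 Amine-coupled to a CM5 chip to about 4000 RU; before coupling, Tdp1 (1 μM) was preloaded for 20 min with 2 μM 3′-phosphate 14-mer in 10 mM sodium acetate pH 4.5 to shield the active site, then the oligo was stripped with 1 M NaCl. Analyte was injected in 10 mM Hepes, 150 mM NaCl, 0.01% Tween 20, 5% DMSO, pH 7.5, at 30 μL/min, 25 °C. Responses were corrected against a Tdp1-free reference surface, buffer cycles and DMSO calibration.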
# [5] = Growth inhibition of human NCI60 cells; type: functional
# T1 sequence (Q9NUW8 whole entry): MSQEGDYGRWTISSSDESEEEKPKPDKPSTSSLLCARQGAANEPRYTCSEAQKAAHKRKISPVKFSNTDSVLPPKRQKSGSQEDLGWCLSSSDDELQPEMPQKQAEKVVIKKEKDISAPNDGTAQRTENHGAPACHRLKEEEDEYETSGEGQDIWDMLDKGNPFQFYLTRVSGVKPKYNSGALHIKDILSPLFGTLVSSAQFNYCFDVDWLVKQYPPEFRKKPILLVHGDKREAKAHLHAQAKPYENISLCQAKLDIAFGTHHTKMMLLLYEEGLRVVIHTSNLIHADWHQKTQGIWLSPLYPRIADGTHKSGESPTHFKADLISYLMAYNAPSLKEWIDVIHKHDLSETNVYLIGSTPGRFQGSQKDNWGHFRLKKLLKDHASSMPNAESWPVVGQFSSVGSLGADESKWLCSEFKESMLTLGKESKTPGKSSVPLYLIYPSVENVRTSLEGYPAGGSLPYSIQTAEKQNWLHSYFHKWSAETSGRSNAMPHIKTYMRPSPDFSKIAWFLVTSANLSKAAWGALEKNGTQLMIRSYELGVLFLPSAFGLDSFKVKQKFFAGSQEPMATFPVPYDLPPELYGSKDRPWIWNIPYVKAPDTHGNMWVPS
SMILES,inhibition ([2]; concentration not given here) [%],IC50 [3] [µM],inhibition [2],other results
NCCCCCCn1c2c(c3ccccc3c1=O)C(=O)c1ccccc1-2,50,25,–,IC50 [1]: 35 µM
NCCCCCCCn1c2c(c3ccccc3c1=O)C(=O)c1ccccc1-2,0,28.8,–,IC50 [1]: 31 µM
NCCn1c2c(c3ccccc3c1=O)C(=O)c1ccccc1-2,75,55.3,–,IC50 [1]: 78 µM
NCCCCCCCCCCCCn1c2c(c3ccccc3c1=O)C(=O)c1ccccc1-2,0,15.1,–,IC50 [1]: 33 µM
NCCCn1c2c(c3ccccc3c1=O)C(=O)c1ccccc1-2,75,–,–,IC50 [1]: 29.5 µM; Activity [4]: Active
O=C1c2ccccc2-c2c1c1ccc([N+](=O)[O-])cc1c(=O)n2CCCNS(=O)(=O)c1ccccc1,100,> 111,–,GI50 [5]: 0.046 µM
O=C1c2ccccc2-c2c1c1ccccc1c(=O)n2CCCNS(=O)(=O)c1ccccc1,–,> 111,inactive,–
CS(=O)(=O)NCCCCCCCn1c2c(c3ccccc3c1=O)C(=O)c1ccccc1-2,–,> 111,inactive,–
COc1cc2c3c(n(CCCNS(=O)(=O)c4ccccc4)c(=O)c2cc1OC)-c1ccccc1C3=O,75,> 111,–,GI50 [5]: 1.35 µM
O=C1c2ccccc2-c2c1c1ccccc1c(=O)n2CCCCCCNS(=O)(=O)c1ccc(Br)cc1,–,> 111,inactive,–
NCCCCn1c2c(c3ccccc3c1=O)C(=O)c1ccccc1-2,75,–,–,IC50 [1]: 23.4 µM
O=C1c2ccccc2-c2c1c1ccccc1c(=O)n2CCCCCNS(=O)(=O)c1ccc(Br)cc1,–,> 111,inactive,–
NCCCCCCCCCCCn1c2c(c3ccccc3c1=O)C(=O)c1ccccc1-2,20,12.8,–,IC50 [1]: 14.1 µM
O=C1c2ccccc2-c2c1c1ccccc1c(=O)n2CCCNS(=O)(=O)c1ccc(Br)cc1,–,> 111,inactive,–
Cc1ccc(S(=O)(=O)NCCCn2c3c(c4ccccc4c2=O)C(=O)c2ccccc2-3)cc1,–,> 111,inactive,–
Cc1ccc(S(=O)(=O)NCCCCCCCCn2c3c(c4ccccc4c2=O)C(=O)c2ccccc2-3)cc1,–,> 111,inactive,–
O=C1c2ccccc2-c2c1c1ccccc1c(=O)n2CCCCCCNS(=O)(=O)c1ccccc1,–,> 111,inactive,–
CS(=O)(=O)NCCCCCCCCCCn1c2c(c3ccccc3c1=O)C(=O)c1ccccc1-2,–,> 111,inactive,–
O=C1c2ccccc2-c2c1c1ccccc1c(=O)n2CCCCNS(=O)(=O)c1ccc(Br)cc1,–,> 111,inactive,–
CS(=O)(=O)NCCCCCCCCn1c2c(c3ccccc3c1=O)C(=O)c1ccccc1-2,–,> 111,inactive,–
O=C1c2ccccc2-c2c1c1ccccc1c(=O)n2CCCCCCCCNS(=O)(=O)c1ccccc1,–,> 111,inactive,–

SMILES,inhibition ([2]; concentration not given here) [%],IC50 [3] [µM],inhibition [2],other results
Cc1ccc(S(=O)(=O)NCCCCCCCCCCCCn2c3c(c4ccccc4c2=O)C(=O)c2ccccc2-3)cc1,–,> 111,inactive,–
O=C1c2ccccc2-c2c1c1ccccc1c(=O)n2CCCCCCCCCCCNS(=O)(=O)c1ccccc1,–,> 111,inactive,–
CS(=O)(=O)NCCCCCn1c2c(c3ccccc3c1=O)C(=O)c1ccccc1-2,–,> 111,inactive,–
O=C1c2ccccc2-c2c1c1ccccc1c(=O)n2CCCNCCCNCCCn1c2c(c3ccccc3c1=O)C(=O)c1ccccc1-2,100,1.52,–,–
COC(=O)c1ccc2c(c1)C(=O)c1c-2n(CCCNS(=O)(=O)c2ccccc2)c(=O)c2cc(OC)c(OC)cc12,0,> 111,–,GI50 [5]: 12.6 µM
O=C1c2ccccc2-c2c1c1ccccc1c(=O)n2CCNS(=O)(=O)c1ccc(Br)cc1,–,> 111,inactive,–
NCCCCCn1c2c(c3ccccc3c1=O)C(=O)c1ccccc1-2,0,17.5,–,IC50 [1]: 28 µM
O=C1c2cc(-c3ccccc3)ccc2-c2c1c1ccc([N+](=O)[O-])cc1c(=O)n2CCCNS(=O)(=O)c1ccccc1,0,> 111,–,GI50 [5]: 0.55 µM
Cc1ccc(S(=O)(=O)NCCCCCCn2c3c(c4ccccc4c2=O)C(=O)c2ccccc2-3)cc1,–,> 111,inactive,–
O=C1c2ccccc2-c2c1c1ccccc1c(=O)n2CCCCCCCCCNS(=O)(=O)c1ccc(Br)cc1,–,> 111,inactive,–
O=C1c2ccccc2-c2c1c1cc3c(cc1c(=O)n2CCCNS(=O)(=O)c1ccccc1)OCO3,50,> 111,–,GI50 [5]: 0.617 µM
Cc1ccc(S(=O)(=O)NCCCCCCCCCCCn2c3c(c4ccccc4c2=O)C(=O)c2ccccc2-3)cc1,–,> 111,inactive,–
O=C1c2ccccc2-c2c1c1ccccc1c(=O)n2CCCCCCCCNS(=O)(=O)c1ccc(Br)cc1,–,> 111,inactive,–
O=C1c2ccccc2-c2c1c1ccccc1c(=O)n2CCCCCCCNS(=O)(=O)c1ccc(Br)cc1,–,> 111,inactive,–
O=C1c2ccccc2-c2c1c1ccccc1c(=O)n2CCCCCCCCCCCCNS(=O)(=O)c1ccccc1,–,> 111,inactive,–
CS(=O)(=O)NCCCCn1c2c(c3ccccc3c1=O)C(=O)c1ccccc1-2,–,> 111,inactive,–
NCCCCCCCCCCn1c2c(c3ccccc3c1=O)C(=O)c1ccccc1-2,0,14.1,–,IC50 [1]: 21.3 µM
NCCCCCCCCn1c2c(c3ccccc3c1=O)C(=O)c1ccccc1-2,20,48,–,IC50 [1]: 49 µM
NCCCCCCCCCn1c2c(c3ccccc3c1=O)C(=O)c1ccccc1-2,0,47,–,IC50 [1]: 48 µM; inhibition [3]: Dose-dependent effect
CS(=O)(=O)NCCn1c2c(c3ccccc3c1=O)C(=O)c1ccccc1-2,–,> 111,inactive,–
O=C1c2ccccc2-c2c1c1ccccc1c(=O)n2CCCCCCCCCCCCNS(=O)(=O)c1ccc(Br)cc1,–,> 111,inactive,–
